High-throughput results (PubChem)
A selection: hits, their analogues and other compounds. The true share with any hit is near 2.3%.
TRPC4 block – TRPC4 (mouse) channel inhibition; Q9QUQ5; HEK293 TRPC4beta/mu-opioid, DAMGO-evoked Fluo4 calcium flux; hits give low values; B-score at 10 µM; actives 0.39% (n = 300,000); AID 2247;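 active = B-score over 3 SD under the library average, no early fluorescence shift, positive overall ratio signal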
Target sequence (Q9QUQ5 whole entry, looked up): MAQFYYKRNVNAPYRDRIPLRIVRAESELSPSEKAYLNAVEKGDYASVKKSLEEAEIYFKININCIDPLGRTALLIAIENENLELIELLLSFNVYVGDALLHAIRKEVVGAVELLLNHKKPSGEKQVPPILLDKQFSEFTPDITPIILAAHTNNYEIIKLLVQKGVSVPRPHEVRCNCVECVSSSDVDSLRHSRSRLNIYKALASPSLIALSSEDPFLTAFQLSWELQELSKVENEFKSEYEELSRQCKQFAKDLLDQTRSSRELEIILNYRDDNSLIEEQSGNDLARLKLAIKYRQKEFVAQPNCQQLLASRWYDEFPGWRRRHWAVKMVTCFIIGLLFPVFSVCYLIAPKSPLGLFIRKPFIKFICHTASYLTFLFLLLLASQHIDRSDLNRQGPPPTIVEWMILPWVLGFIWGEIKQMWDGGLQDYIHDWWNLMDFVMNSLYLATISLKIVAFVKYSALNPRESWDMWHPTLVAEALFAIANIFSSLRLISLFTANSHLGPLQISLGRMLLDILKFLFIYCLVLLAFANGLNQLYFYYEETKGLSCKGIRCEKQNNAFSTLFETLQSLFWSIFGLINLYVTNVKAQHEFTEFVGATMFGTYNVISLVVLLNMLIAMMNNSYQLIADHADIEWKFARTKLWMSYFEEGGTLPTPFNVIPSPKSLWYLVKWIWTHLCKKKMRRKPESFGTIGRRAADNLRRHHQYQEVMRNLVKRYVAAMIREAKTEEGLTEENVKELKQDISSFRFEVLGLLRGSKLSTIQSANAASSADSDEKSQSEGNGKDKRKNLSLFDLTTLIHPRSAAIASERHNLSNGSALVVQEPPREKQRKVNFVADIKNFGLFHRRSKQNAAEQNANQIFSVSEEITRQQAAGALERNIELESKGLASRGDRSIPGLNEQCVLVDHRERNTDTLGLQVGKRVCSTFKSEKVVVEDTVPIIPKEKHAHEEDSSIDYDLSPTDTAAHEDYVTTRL
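Signal: kinetic Fluo4 fluorescence imaging of calcium influx. Material: stable TRPC4beta/mu-opioid receptor HEK293 cells. Probe or stimulus: DAMGO in two steps, submaximal then maximal.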
TRPC4 potent – allosterically enhances the mouse TRPC4 cation channel | Q9QUQ5 | actives 0.42% (n = 310,000) | HEK293 TRPC4beta/mu-opioid, DAMGO EC20, Fluo-4 Ca2+ flux; hits give high values | B-score at 10 µM;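 active = B-score of calcium response area above 5 SD of library B-scores, with initial fluorescence ratio within 5 SD of library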
TRPC4 agonist – activators of mouse TRPC4 channel | B-score at 10 µM | HEK293 TRPC4beta/mu-opioid, Fluo4 calcium fluorescence; hits give high values | AID 2237 | Q9QUQ5 | actives 0.49% (n = 310,000);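 active = B-score above 5 SD of library B-scores, and initial fluorescence ratio not above library mean plus 5 SD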;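 note: positive B-score marks a calcium rise read as TRPC4 activation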
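Material: HEK293 stable line with TRPC4beta plus mu-opioid receptor; technique: Fluo4 calcium-sensitive dye fluorescence, kinetic, 1 Hz baseline; timing: Fluo4 dye loading 45 min at room temperature, 110 s recording; controls: assay buffer as low control, maximal DAMGO as high control; read-out: integrated baseline-normalised fluorescence ratio, converted to per-well B score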
TRPC6 inh – blocks the mouse TRPC6 cation channel; Q61143; HEK293-TRPC6, membrane potential dye, ACh-evoked depolarization; hits give low values; B-score at 10 µM; actives 1.1% (n = 310,000);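 active = B-score under library mean minus 3 SD, initial fluorescence not abnormally high, positive integrated signal ratio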;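 note: B-score derived from integrated fluorescence ratio over the kinetic read; more negative B-score means stronger inhibition of depolarization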
TRPC6 act – activators of mouse TRPC6 channel | Q61143 | HEK293-TRPC6 membrane potential dye fluorescence; hits give high values | B-score at 10 µM | actives 0.13% (n = 310,000) | AID 2550;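 active = B-score of the integrated fluorescence ratio above library mean plus 3 SD, and starting fluorescence ratio within library mean plus 5 SD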;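 note: higher score means more depolarization so channel activation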
TRPC4 sel inh 2 – second selectivity test of TRPC6 inhibitors: effect on mouse TRPC4 | HEK293 TRPC4/MOR, membrane potential dye fluorescence; channel activated by saturating DAMGO dose | AID 2776 | shares compounds with TRPC6 inh | inhibition, % at 10 µM | actives 42% (n = 920);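 active = compounds whose fluorescence signal differed from control wells by over 3 SD, either direction, in both duplicate plates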
TRPC4 spec – mouse TRPC4 off-target activity of TRPC6 inhibitors; shares compounds with TRPC6 inh; HEK293 TRPC4/mu-opioid, membrane potential fluorescence; activity change, negative = inhibition, % at 10 µM; actives 61% (n = 920); AID 2777;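 active = rise or fall in signal beyond 3 SD of buffer-only wells in both replicate plates, either sign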;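 note: integrated kinetic ratio of fluorescence range over baseline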
HEK293 MPD ctr 2-1 – parental HEK293 nonspecific activity of TRPC6 inhibitors, second screen. parental HEK293 membrane potential dye fluorescence; maximal acetylcholine challenge after compound addition. signal change vs control, % at 10 µM. AID 2779. actives 31% (n = 920). shares compounds with TRPC6 inh;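 active = membrane potential signal moving either way by over 3 SD of the maximum-effect control, in both duplicate plates, meaning non-specific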
HEK293 MPD ctr-1 – checks TRPC6 inhibitor effects in parental HEK293 cells. shares compounds with TRPC6 inh. parental HEK293 membrane potential dye fluorescence. membrane potential signal change, % at 10 µM. actives 60% (n = 920). AID 2780;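 active = membrane potential signal shifting up or down by more than 3 SD of buffer-only wells, on both duplicate plates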
HEK293 MPD ctr-2 – parental HEK293 nonspecific activity of TRPC6 modulators; actives 51% (n = 2,400); shares compounds with TRPC6 inh; membrane potential signal change, % at 10 µM; membrane potential dye fluorescence;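 active = membrane potential signal moves up or down beyond 5 SD from buffer-only wells, on both duplicate plates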
HEK293 MPD ctr 2-2 – second check of TRPC6 modulator effects in parental HEK293 cells; shares compounds with TRPC6 inh; membrane potential dye fluorescence; after compound, maximal acetylcholine stimulation; inhibition, % at 10 µM; actives 14% (n = 2,400); AID 488926;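 active = membrane potential signal drops by more than 5 SD from the mean control signal, in both duplicate plates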
TRPC4/MOR mod – mouse TRPC4 off-target activity of TRPC6 modulators | percent change from control (negative = decrease, positive = increase), % at 10 µM | actives 69% (n = 2,400) | shares compounds with TRPC6 inh | HEK293 TRPC4/mu-opioid, membrane potential fluorescence;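 active = membrane potential signal moved up or down beyond 5 SD of buffer control wells, in both duplicate plates, actives on both sides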
TRPC4 ctr inh 2 – second check of whether TRPC6 modulators also affect mouse TRPC4. shares compounds with TRPC6 inh. actives 55% (n = 2,400). AID 488928. inhibition, % at 10 µM. HEK293 TRPC4/mu-opioid, membrane potential dye fluorescence; stimulated with maximal-effect DAMGO;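 active = drop in membrane potential signal beyond 5 SD of the control wells in both duplicate plates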;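 note: TRPC4 counter screen for TRPC6 hits run under conditions tuned for TRPC6 not TRPC4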
TRPC6 inh conf – confirmation of mouse TRPC6 inhibitors. shares compounds with TRPC6 inh. HEK293-TRPC6, membrane potential dye, ACh-evoked depolarization. inhibition, % at 10 µM. actives 43% (n = 3,300). AID 488960;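 active = fluorescence ratio falls more than 5 SD below the full-stimulation control mean, in both duplicate runs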;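 note: integrated fluorescence ratio of peak minus minimum over baseline after agonist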
TRPC6 act confirm – mouse TRPC6 activator confirmation. shares compounds with TRPC6 inh. HEK293-TRPC6 membrane potential dye fluorescence, FDSS. activation, % at 10 µM. actives 11% (n = 2,800). AID 488961;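 active = ratio signal rise beyond 5 SD above unstimulated control wells' mean, seen in both duplicate runs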
Large screens that a line does not name were inactive (follow-up assays come after a bar, where shown).

Cc1cc(C)c2sc(N(CCCN(C)C)C(=O)c3ccc(S(=O)(=O)N4CCc5ccccc5C4)cc3)nc2c1	none
CN(CC#CC(O)(c1ccccc1)c1ccccc1)C(C)(C)C	TRPC6 inh -8.9 | TRPC4 sel inh 2 inactive | TRPC4 spec 6.1% | HEK293 MPD ctr 2-1 -16% | HEK293 MPD ctr-1 8.8% | TRPC6 inh conf 74%
COc1ccc(CC2SC(N)=NC2=O)cc1 (configuration not stated)	none
C[n+]1ccccc1/C=C/c1ccc(F)c(F)c1	TRPC6 inh -7.21 | TRPC4 sel inh 2 inactive | TRPC4 spec -33.6% | HEK293 MPD ctr 2-1 33.5% | HEK293 MPD ctr-1 -595.5% | TRPC6 inh conf 80.3% | TRPC6 act confirm inactive
C=CCN(c1ccc(C(=O)NCCCn2ccnc2)cc1)S(C)(=O)=O	none
Cc1cc(=O)oc2c(C)c(OCC(=O)NCCCn3ccnc3)ccc12	TRPC6 inh -6.6 | HEK293 MPD ctr-2 -192% | HEK293 MPD ctr 2-2 inactive | TRPC4/MOR mod -32% | TRPC4 ctr inh 2 30% | TRPC6 inh conf inactive | TRPC6 act confirm inactive
Cc1cccn2c(=O)c3cc(C#N)c(=NC(=O)c4cccs4)n(CC(C)C)c3nc12	none
CCCCN(C(=O)Cn1nnc2ccccc21)C(C(=O)NCCOC)c1ccc(OC)cc1 (configuration not stated)	none
Cc1ccc(NS(=O)(=O)c2ccc3c(c2)NC(=O)CCS3)c(Br)c1	none
CCCn1nc([N+](=O)[O-])c(C(C#N)c2nc3ccccc3s2)c(Cl)c1=O (configuration not stated)	TRPC6 inh -13 | HEK293 MPD ctr-2 -210% | HEK293 MPD ctr 2-2 inactive | TRPC4/MOR mod -36% | TRPC4 ctr inh 2 83% | TRPC6 inh conf 66% | TRPC6 act confirm inactive
COc1ccc(Nc2c3c(nc4ccccc24)CCCC3)cc1OC	TRPC6 inh -6 | HEK293 MPD ctr-2 inactive | HEK293 MPD ctr 2-2 inactive | TRPC4/MOR mod inactive | TRPC4 ctr inh 2 44% | TRPC6 inh conf inactive | TRPC6 act confirm inactive
NC(=O)CC(NC(=O)Cc1ccc(Br)cc1)c1ccc(NC2CCN(Cc3ccccc3)CC2)c([N+](=O)[O-])c1 (configuration not stated)	none
COc1ccc(/C=C/c2cc(C(F)(F)F)[nH]c(=O)n2)cc1OC	TRPC6 inh -5.9 | HEK293 MPD ctr-2 -180% | HEK293 MPD ctr 2-2 inactive | TRPC4/MOR mod -34% | TRPC4 ctr inh 2 inactive | TRPC6 inh conf inactive | TRPC6 act confirm inactive
CCNc1cc2n(c(=O)n1)CCc1cc(OC)c(OC)cc1-2	none
CCOC(=O)c1ccc2ncc(C(=O)OCC)c(NCCN(C)C)c2c1	TRPC6 inh -9.5 | TRPC4 sel inh 2 inactive | TRPC4 spec -19% | HEK293 MPD ctr 2-1 inactive | HEK293 MPD ctr-1 -296% | TRPC6 inh conf inactive | TRPC6 act confirm inactive
O=C1c2ccccc2-c2onc3c(N4CCN(CCO)CC4)cc(N4CCN(C(=O)c5ccco5)CC4)c1c23	TRPC6 inh -7 | TRPC4 sel inh 2 inactive | TRPC4 spec -47% | HEK293 MPD ctr 2-1 inactive | HEK293 MPD ctr-1 -608% | TRPC6 inh conf inactive | TRPC6 act confirm inactive
O=c1c2cn(Cc3ccc(F)cc3)c3ccc(F)cc3c-2nn1Cc1ccc(F)cc1	none
CN(C)CCn1c(=N)n(CC(O)c2ccc(Cl)c(Cl)c2)c2ccccc21 (configuration not stated)	TRPC6 inh -5.3 | HEK293 MPD ctr-2 inactive | HEK293 MPD ctr 2-2 inactive | TRPC4/MOR mod 58% | TRPC4 ctr inh 2 78% | TRPC6 inh conf inactive | TRPC6 act confirm inactive
CCOC(=O)C1=NN(C(=O)c2ccccc2)C(O)(c2ccc(C)cc2)C1 (configuration not stated)	none
C(#CCN1CCCC1)CC(c1ccccc1)c1ccccc1	TRPC6 inh -8.55 | TRPC4 sel inh 2 66.5% | TRPC4 spec 13.7% | HEK293 MPD ctr 2-1 inactive | HEK293 MPD ctr-1 14.5% | TRPC6 inh conf inactive
C=CCc1cc(/C=C2/NC(=O)N(CC(=O)OC)C2=O)cc(OC)c1O	none
COC(=O)c1ccc2nc(C)cc(Nc3ccccc3C)c2c1	TRPC6 inh -5.9 | HEK293 MPD ctr-2 -149% | HEK293 MPD ctr 2-2 inactive | TRPC4/MOR mod -25% | TRPC4 ctr inh 2 43% | TRPC6 inh conf 58% | TRPC6 act confirm inactive
O=C(c1cccc(F)c1)N1CCN(c2cccc(C(F)(F)F)c2)CC1	TRPC6 inh -6.05 | HEK293 MPD ctr-2 inactive | HEK293 MPD ctr 2-2 inactive | TRPC4/MOR mod 15.5% | TRPC4 ctr inh 2 inactive | TRPC6 inh conf 77.0%
COc1ccc(OC)c2sc(N(CCN(C)C)C(=O)c3ccc4ccccc4c3)nc12	TRPC4 potent 12, TRPC6 inh -7.6 | TRPC4 sel inh 2 inactive | TRPC4 spec inactive | HEK293 MPD ctr 2-1 inactive | HEK293 MPD ctr-1 inactive | TRPC6 inh conf 79% | TRPC6 act confirm inactive
CC1CCCCC1N(C)C1CCN(C(=O)CNC(=O)/C=C/c2cccc(Cl)c2)CC1 (configuration not stated)	none
NC(CS(=O)O)C(=O)O (configuration not stated)	none
Oc1ccc(-c2nccc(-c3ccccn3)n2)cc1	none
O=c1c(Oc2ccccc2)coc2cc(O)cc(O)c12	none
O=C(CN1C(=O)c2ccc(Br)cc2C1=O)NCC1CCCO1 (configuration not stated)	TRPC6 inh -8.9 | HEK293 MPD ctr-2 inactive | HEK293 MPD ctr 2-2 inactive | TRPC4/MOR mod inactive | TRPC4 ctr inh 2 inactive | TRPC6 inh conf 82%
